Source: ChEMBL document CHEMBL1157960, “10-Phenyl-[12]-cytochalasins Z7, Z8, and Z9 from the marine-derived fungus Spicaria elegans” (J Nat Prod, 2006)

How the values were obtained:
[1] = test system: P388; test: Cytotoxicity against mouse P388 cells after 72 hrs by MTT method; assay type: functional, cell-based; details: P388, 72 h
How it was run: (§1)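 Cells kept in RPMI-1640 with 10% FBS at 37 °C under 5% CO2/95% air. Seeded at 5 × 10^4 cells/mL and held 24 h before compound was added in DMSO at various concentrations. Incubation then ran 72 h. MTT (5 mg/mL stock) was added for 4 h, formazan was dissolved in DMSO, and absorbance was read at 540 nm. Result reported as IC50.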

[2] = test system: A549; test: Cytotoxicity against human A549 cells after 72 hrs by MTT method; assay type: functional, cell-based; details: A549, 72 h; how it was run: as §1

| SMILES | IC50 [1] [µM] | IC50 [2] [µM] |
| --- | --- | --- |
| CC1=C(C)[C@H]2[C@H](Cc3ccccc3)NC(=O)[C@]23OC(=O)O/C=C/[C@@](C)(O)C(=O)[C@@H](C)C/C=C/[C@H]3[C@@H]1O [CYTOCHALASIN K] | 89 | 8.4 |
| C=C1[C@@H](C)[C@H]2[C@H](Cc3ccccc3)NC(=O)[C@]23OC(=O)/C=C/[C@H](C)[C@H](O)[C@@H](C)C/C=C/[C@H]3[C@@H]1O | 75 | 8.8 |
| CC1=C(C)[C@H]2[C@H](Cc3ccccc3)NC(=O)[C@]23OC(=O)/C=C/[C@H](C)[C@H](O)[C@@H](C)C/C=C/[C@H]3[C@@H]1O | 56 | 21 |
| C[C@H]1C/C=C/[C@H]2[C@@H]3O[C@]3(C)[C@@H](C)[C@H]3[C@H](Cc4ccccc4)NC(=O)[C@]32OC(=O)O/C=C/[C@@](C)(O)C1=O [CYTOCHALASIN E] | 0.093 | 0.0062 |
| CC1=C(C)[C@H]2[C@H](Cc3ccccc3)NC(=O)[C@]23OC(=O)/C=C/[C@@](C)(O)C[C@@H](C)C/C=C/[C@H]3[C@@H]1O [CYTOCHALASIN Z9] | 99 | 8.7 |
